# According to ChEMBL document CHEMBL2331108, “Synthesis and biological evaluation of a new series of hexahydro-2H-pyrano[3,2-c]quinolines as novel selective σ1 receptor ligands” (J Med Chem, 2013):
# Legend:
# [1] = Displacement of [3H]-Di-o-tolyguanidine from guinea pig sigma2 receptor after 120 mins by liquid scintillation counting analysis; design: species or system Cavia porcellus
# [2] = molecular target: Sigma non-opioid intracellular receptor 1 (Homo sapiens, UniProt Q99720); assay: Displacement of [3H]-(+)-pentazocine from human sigma1 receptor transfected in HEK293 cells after 120 mins by liquid scintillation counting analysis; assay type: cell-based
# Sequence of Sigma non-opioid intracellular receptor 1 (Q99720 whole entry): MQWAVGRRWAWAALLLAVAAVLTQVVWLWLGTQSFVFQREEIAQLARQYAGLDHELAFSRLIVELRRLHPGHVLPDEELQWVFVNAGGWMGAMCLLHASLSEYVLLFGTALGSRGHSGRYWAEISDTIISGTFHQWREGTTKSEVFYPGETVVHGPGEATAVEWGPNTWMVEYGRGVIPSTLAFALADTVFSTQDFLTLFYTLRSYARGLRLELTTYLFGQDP
# [3] = Kinetic solubility of the compound; assay type: physicochemical; settings: read-out: Kinetic_solubility
# How it was run: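 Kinetic solubility: compound solution at 1% DMSO in phosphate buffer, pH 7.4, quantified by HPLC.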
# Mus musculus [4] = assay: Antinociceptive activity in ip dosed CD1 mouse assessed as inhibition of formalin-induced pain administered 15 mins before formalin-challenge measured after 15 to 30 mins; assay type: functional, organism-based
# How it was run: (§1)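 Male CD1 mice, 6–8 weeks old (n = 8–12 per group), were dosed ip at 10 mL/kg in 0.5% HPMC vehicle. 15 min later, 20 μL of 2.5% formalin (0.92% formaldehyde) was injected into the right hind paw, midplantar. Licking/biting time was scored 0–5 min (phase I) and 15–30 min (phase II).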
# Cytochrome P450 1A2 = molecular target: T1, Cytochrome P450 1A2 (Homo sapiens, UniProt P05177); assay: Inhibition of human recombinant CYP1A2; assay type: ADME
# T1 sequence (P05177 whole entry): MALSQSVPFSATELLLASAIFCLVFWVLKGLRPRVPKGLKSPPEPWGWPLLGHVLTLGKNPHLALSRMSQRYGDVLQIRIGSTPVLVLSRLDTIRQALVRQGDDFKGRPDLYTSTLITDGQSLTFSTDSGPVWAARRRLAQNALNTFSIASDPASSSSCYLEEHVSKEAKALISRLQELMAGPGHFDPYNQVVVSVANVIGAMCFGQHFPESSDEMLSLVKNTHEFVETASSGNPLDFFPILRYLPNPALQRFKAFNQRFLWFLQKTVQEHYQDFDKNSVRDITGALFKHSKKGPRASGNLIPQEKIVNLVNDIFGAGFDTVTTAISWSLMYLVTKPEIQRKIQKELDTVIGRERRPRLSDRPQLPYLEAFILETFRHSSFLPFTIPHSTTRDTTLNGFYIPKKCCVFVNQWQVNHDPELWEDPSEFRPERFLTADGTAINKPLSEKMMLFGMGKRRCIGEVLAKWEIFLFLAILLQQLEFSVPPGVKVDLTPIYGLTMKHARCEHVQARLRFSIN
# HepG2 [5] = assay: Cytotoxicity against human HepG2 cells up to 100 uM by MTT assay; assay type: cell-based
# Salmonella typhimurium = assay: Genotoxicity in Salmonella typhimurium by Ames test; assay type: toxicity, organism-based; settings: salmonella enterica subsp. enterica serovar typhimurium
# [6] = Dissociation constant, pKa of the compound; assay type: physicochemical
# How it was run: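 pKa measured experimentally by pH-metric titration on an automated GlpKa instrument.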
# Mus musculus [7] = assay: Antinociceptive activity in CD1 mouse assessed as inhibition of formalin-induced pain at 40 mg/kg, ip administered 15 mins before formalin-challenge measured after 15 to 30 mins; assay type: functional; settings: route intraperitoneal; how it was run: as §1
# Cytochrome P450 2C9 = Cytochrome P450 2C9 (Homo sapiens, UniProt P11712); assay: Inhibition of human recombinant CYP2C9; assay type: ADME
# Sequence of Cytochrome P450 2C9 (P11712 whole entry): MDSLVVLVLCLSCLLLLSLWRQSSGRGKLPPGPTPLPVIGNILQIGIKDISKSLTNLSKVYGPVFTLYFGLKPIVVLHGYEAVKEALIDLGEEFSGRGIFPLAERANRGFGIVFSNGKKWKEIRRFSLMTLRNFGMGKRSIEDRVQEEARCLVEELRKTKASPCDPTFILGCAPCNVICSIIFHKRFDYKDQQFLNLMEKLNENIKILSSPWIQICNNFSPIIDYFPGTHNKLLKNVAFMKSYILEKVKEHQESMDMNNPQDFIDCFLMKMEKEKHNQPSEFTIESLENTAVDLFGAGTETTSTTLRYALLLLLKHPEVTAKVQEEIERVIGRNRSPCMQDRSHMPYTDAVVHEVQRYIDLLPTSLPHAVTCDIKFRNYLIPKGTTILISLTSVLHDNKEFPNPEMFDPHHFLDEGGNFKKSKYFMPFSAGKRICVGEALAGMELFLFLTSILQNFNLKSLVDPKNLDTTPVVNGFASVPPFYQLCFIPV
# Cytochrome P450 2C19 = Cytochrome P450 2C19 (Homo sapiens, UniProt P33261); assay: Inhibition of human recombinant CYP2C19; assay type: ADME
# Sequence of Cytochrome P450 2C19 (P33261 whole entry): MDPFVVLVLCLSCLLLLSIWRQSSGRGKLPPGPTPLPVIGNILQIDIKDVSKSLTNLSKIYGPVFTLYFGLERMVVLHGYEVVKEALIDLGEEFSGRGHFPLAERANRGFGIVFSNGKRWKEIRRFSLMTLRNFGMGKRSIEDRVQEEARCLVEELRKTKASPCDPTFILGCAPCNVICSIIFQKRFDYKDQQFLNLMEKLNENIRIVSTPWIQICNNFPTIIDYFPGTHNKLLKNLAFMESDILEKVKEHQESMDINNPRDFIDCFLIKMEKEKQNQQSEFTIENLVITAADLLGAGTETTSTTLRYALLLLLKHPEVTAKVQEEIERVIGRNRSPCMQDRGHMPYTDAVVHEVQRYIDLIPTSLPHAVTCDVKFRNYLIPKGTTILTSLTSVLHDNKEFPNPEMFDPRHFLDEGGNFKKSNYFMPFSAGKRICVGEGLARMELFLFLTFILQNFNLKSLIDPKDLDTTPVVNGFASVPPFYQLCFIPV
# Cytochrome P450 3A4 = Cytochrome P450 3A4 (Homo sapiens, UniProt P08684); assay: Inhibition of human recombinant CYP3A4; assay type: ADME
# Sequence of Cytochrome P450 3A4 (P08684 whole entry): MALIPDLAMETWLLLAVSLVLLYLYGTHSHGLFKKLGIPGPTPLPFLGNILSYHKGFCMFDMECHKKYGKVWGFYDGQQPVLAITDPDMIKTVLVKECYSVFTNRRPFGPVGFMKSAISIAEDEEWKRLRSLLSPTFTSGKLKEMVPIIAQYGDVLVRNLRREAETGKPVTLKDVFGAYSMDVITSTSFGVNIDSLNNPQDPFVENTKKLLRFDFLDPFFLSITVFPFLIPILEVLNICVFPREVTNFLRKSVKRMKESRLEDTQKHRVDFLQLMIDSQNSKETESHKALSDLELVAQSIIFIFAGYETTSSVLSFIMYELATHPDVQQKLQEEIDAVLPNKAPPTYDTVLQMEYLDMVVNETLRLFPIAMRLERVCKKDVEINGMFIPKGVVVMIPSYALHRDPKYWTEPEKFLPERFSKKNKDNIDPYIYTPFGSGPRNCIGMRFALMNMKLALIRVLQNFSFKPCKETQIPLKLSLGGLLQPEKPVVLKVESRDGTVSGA
# Cytochrome P450 2D6 = Cytochrome P450 2D6 (Homo sapiens, UniProt P10635); assay: Inhibition of human recombinant CYP2D6; assay type: ADME
# Sequence of Cytochrome P450 2D6 (P10635 whole entry): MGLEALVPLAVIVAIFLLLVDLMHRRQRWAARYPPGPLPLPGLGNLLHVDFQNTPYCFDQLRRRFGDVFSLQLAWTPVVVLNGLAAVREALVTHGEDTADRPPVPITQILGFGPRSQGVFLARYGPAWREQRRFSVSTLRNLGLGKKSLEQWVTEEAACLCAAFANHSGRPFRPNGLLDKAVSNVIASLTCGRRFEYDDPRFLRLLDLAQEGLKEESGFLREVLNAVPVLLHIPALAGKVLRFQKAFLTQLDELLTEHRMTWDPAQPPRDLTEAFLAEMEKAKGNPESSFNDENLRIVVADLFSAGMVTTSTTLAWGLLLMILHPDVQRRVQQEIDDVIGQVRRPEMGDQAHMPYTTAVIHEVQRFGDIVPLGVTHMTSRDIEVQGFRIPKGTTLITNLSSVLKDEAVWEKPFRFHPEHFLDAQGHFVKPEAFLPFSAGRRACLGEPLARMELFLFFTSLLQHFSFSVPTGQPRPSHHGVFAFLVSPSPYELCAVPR
# HepG2 [8] = assay: Cytotoxicity against human HepG2 cells up to 100 uM by neutral red uptake assay; assay type: cell-based
# Liver microsomes [9] = assay: Intrinsic clearance in rat liver microsomes assessed per milligram of protein; assay type: ADME, Microsome
# Liver = assay: Intrinsic clearance in mouse liver microsomes assessed per milligram of protein; assay type: ADME, Microsome
# Mus musculus [10] = assay: Antinociceptive activity in CD1 mouse assessed as inhibition of formalin-induced pain at 80 mg/kg, ip administered 15 mins before formalin-challenge measured after 15 to 30 mins; assay type: functional; settings: route intraperitoneal; how it was run: as §1
# [11] = molecular target: Voltage-gated inwardly rectifying potassium channel KCNH2 (Homo sapiens, UniProt Q12809); assay: Binding affinity to human ERG channel by patch clamp assay
# Sequence of Voltage-gated inwardly rectifying potassium channel KCNH2 (Q12809 whole entry): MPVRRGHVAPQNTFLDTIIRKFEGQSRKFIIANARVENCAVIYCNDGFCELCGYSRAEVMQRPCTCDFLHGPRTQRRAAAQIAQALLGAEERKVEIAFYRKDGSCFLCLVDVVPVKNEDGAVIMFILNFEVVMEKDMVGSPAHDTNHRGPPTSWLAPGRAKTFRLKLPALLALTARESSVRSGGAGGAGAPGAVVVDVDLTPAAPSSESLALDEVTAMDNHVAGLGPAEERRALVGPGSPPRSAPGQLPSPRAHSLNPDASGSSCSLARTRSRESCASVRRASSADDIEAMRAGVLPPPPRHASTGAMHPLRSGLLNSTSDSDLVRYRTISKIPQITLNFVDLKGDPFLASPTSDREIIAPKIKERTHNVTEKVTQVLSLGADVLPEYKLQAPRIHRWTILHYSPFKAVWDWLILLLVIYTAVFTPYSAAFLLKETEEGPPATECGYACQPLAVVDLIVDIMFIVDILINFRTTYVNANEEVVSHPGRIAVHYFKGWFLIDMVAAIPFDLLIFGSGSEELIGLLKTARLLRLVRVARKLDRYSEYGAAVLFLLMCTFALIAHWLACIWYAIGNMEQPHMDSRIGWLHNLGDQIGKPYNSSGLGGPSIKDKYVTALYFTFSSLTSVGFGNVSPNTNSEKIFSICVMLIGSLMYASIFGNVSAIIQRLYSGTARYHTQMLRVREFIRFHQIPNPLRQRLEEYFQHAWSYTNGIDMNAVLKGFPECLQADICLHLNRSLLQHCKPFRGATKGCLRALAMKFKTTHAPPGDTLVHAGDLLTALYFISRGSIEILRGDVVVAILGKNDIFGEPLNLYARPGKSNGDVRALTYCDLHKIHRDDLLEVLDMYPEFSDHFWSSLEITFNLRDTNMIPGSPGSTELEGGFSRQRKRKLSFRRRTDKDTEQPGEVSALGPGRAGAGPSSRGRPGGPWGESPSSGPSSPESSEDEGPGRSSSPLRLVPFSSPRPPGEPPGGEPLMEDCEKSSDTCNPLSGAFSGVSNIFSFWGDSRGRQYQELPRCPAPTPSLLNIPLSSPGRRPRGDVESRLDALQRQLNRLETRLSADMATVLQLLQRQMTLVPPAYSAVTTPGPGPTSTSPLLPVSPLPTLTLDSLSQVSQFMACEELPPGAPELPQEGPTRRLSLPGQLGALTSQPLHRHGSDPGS
# Mus musculus [12] = assay: Antinociceptive activity in CD1 mouse assessed as inhibition of capsaicin-induced mechanical hypersensitivity at 80 mg/kg, po administered 30 mins before capsaicin-challenge measured after 15 mins; assay type: functional
# [13] = molecular target: 5-hydroxytryptamine receptor 2B (Homo sapiens, UniProt P41595); assay: Binding affinity to human 5-HT2B receptor
# Sequence of 5-hydroxytryptamine receptor 2B (P41595 whole entry): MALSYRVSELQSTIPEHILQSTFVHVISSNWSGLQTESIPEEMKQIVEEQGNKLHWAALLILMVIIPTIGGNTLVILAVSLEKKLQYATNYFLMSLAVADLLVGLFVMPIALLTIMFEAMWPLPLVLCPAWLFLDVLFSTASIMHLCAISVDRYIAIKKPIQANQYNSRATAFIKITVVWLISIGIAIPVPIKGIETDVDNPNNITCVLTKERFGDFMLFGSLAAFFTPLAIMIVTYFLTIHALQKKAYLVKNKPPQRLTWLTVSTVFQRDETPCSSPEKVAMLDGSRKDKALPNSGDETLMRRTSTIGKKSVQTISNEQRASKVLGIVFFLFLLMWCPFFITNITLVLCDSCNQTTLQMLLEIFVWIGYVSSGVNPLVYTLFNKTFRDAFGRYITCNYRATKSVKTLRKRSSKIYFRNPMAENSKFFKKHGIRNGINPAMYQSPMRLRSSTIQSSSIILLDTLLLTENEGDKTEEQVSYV
# Liver microsomes [14] = assay: Intrinsic clearance in human liver microsomes assessed per milligram of protein; assay type: ADME, Microsome
Compound,Ki [1],Ki [2],further results
CC(C)CCOc1ccc2c(c1)[C@H]1OCCC[C@H]1[C@@H](C1CCCC1)N2 (racemic),1000 nM,124 nM,
CC(C)CCOc1ccc2c(c1)[C@H]1OCCC[C@H]1[C@@H](C1CCCCC1)N2,1000 nM,14 nM,solubility kinetic [3]: < 1 µM
Clc1ccccc1Oc1ccc2c(c1)[C@H]1OCCC[C@H]1[C@@H](C1CCCCC1)N2 (racemic),1000 nM,> 1000 nM,
CCN1CCC([C@H]2Nc3ccc(OCCC(C)C)cc3[C@H]3OCCC[C@H]32)CC1 (racemic),1000 nM,317 nM,
CC(C)CCOc1ccc2c(c1)[C@H]1OCCC[C@H]1[C@@H](C1CCOCC1)N2 (racemic),,84 nM,
CCCCCc1ccc2c(c1)[C@@H]1OCCC[C@@H]1[C@H](C1CCCCC1)N2,1000 nM,> 1000 nM,
Clc1ccc(Oc2ccc3c(c2)[C@H]2OCCC[C@H]2[C@@H](C2CCCCC2)N3)cc1 (racemic),> 1000 nM,194 nM,solubility kinetic [3]: < 0.4 µM
CCCCCc1ccc2c(c1)[C@H]1OCCC[C@H]1[C@@H](C1CCOCC1)N2 (racemic),1000 nM,67 nM,
CC(C)CCOc1ccc2c(c1)[C@H]1OCC[C@H]1[C@@H](C1CCCCC1)N2 (racemic),1000 nM,108 nM,
CCCCc1ccc2c(c1)[C@H]1OCCC[C@H]1[C@@H](C1CCCCC1)N2 (racemic),1000 nM,> 1000 nM,
Clc1ccc(Oc2ccc3c(c2)[C@H]2OCCC[C@H]2[C@H](C2CCCCC2)N3)cc1 (racemic),1000 nM,> 1000 nM,
CCCCOc1ccc2c(c1)[C@H]1OCCC[C@H]1[C@@H](C1CC1)N2 (racemic),1000 nM,> 1000 nM,
CCCCOc1ccc2c(c1)[C@H]1OCCC[C@H]1[C@@H](c1ccccc1)N2 (racemic),1000 nM,> 1000 nM,
Fc1ccc(COc2ccc3c(c2)[C@H]2OCCC[C@H]2[C@@H](C2CCCCC2)N3)cc1 (racemic),1000 nM,> 1000 nM,
Clc1ccc(Oc2ccc3c(c2)[C@H]2OCCC[C@H]2[C@@H](C2CCCCC2)N3)cc1Cl (racemic),1000 nM,79 nM,
Clc1cccc(Oc2ccc3c(c2)[C@H]2OCCC[C@H]2[C@H](C2CCCCC2)N3)c1 (racemic),1000 nM,> 1000 nM,
c1ccc(-c2ccc3c(c2)[C@H]2OCCC[C@H]2[C@@H](C2CCCCC2)N3)cc1 (racemic),1000 nM,> 1000 nM,
Clc1cccc(Oc2ccc3c(c2)[C@H]2OCCC[C@H]2[C@@H](C2CCCCC2)N3)c1 (racemic),1000 nM,377 nM,
Cc1cc(OCCN2CCOCC2)nn1-c1ccc2ccccc2c1,1000 nM,,
CCCCOc1ccc2c(c1)[C@H]1OCC[C@H]1[C@@H](C1CCCCC1)N2 (racemic),1000 nM,> 1000 nM,

Compound,Ki [1],Ki [2],further results
c1ccc(Oc2ccc3c(c2)[C@H]2OCCC[C@H]2[C@@H](C2CCCCC2)N3)cc1 (racemic),1000 nM,> 1000 nM,
CCCCCc1ccc2c(c1)[C@H]1OCCC[C@H]1[C@@H](C1CCCCC1)N2,1000 nM,19 nM,solubility kinetic [3]: < 1 µM
c1ccc2c(c1)N[C@H](C1CCCCC1)[C@@H]1CCCO[C@H]21 (racemic),1000 nM,> 1000 nM,
Clc1ccc(Oc2ccc3c(c2)[C@H]2OCC[C@H]2[C@@H](C2CCCCC2)N3)cc1 (racemic),1000 nM,302 nM,
CC(C)CCOc1ccc2c(c1)[C@@H]1OCCC[C@@H]1[C@H](C1CCOCC1)N2,1000 nM,> 1000 nM,
CC(C)CCOc1ccc2c(c1)[C@H]1OCCC[C@H]1[C@@H](C1CCOCC1)N2 [listing 1 of 2 here],,,inhibition (Mus musculus [4]): Dose-dependent effect
CCCCCc1ccc2c(c1)[C@H]1OCCC[C@H]1[C@@H](C1CCCCC1)N2 (racemic),,43 nM,
CC(C)CCOc1ccc2c(c1)[C@H]1OCCC[C@H]1[C@@H](C1CCNCC1)N2 (racemic),1000 nM,536 nM,
CC(C)CCOc1ccc2c(c1)[C@H]1OCCC[C@H]1[C@@H](C1CCOCC1)N2 [listing 2 of 2 here],1000 nM,30 nM,IC50 (Cytochrome P450 1A2): > 5 µM; Activity (HepG2 [5]): Non-toxic; Activity (Salmonella typhimurium): Non-toxic; pKa [6]: 3.8; inhibition in vivo at 40 mg/kg (Mus musculus [7]): 40%; IC50 (Cytochrome P450 2C9): > 5 µM; IC50 (Cytochrome P450 2C19): > 5 µM; IC50 (Cytochrome P450 3A4): > 5 µM; IC50 (Cytochrome P450 2D6): > 5 µM; Activity (HepG2 [8]): Non-toxic; CLH (Liver microsomes [9]): 21.7 µL/min; CLH (Liver): 15.1 µL/min; inhibition in vivo at 80 mg/kg (Mus musculus [10]): 81%; IC50 [11]: > 10 µM; inhibition in vivo at 80 mg/kg (Mus musculus [12]): 63%; Ki [13]: 5.3 µM; CLH (Liver microsomes [14]): 5 µL/min
O=C(CCCN1CCC(O)(c2ccc(Cl)cc2)CC1)c1ccc(F)cc1 [HALOPERIDOL],1000 nM,,
CCCCOc1ccc2c(c1)[C@H]1OCCC[C@H]1[C@@H](C1CCCCC1)N2 (racemic),1000 nM,178 nM,
CC(C)CCOc1ccc2c(c1)[C@@H]1OCCC[C@@H]1[C@H](C1CCCCC1)N2,1000 nM,> 1000 nM,
CCCNS(=O)(=O)c1ccc2c(c1)[C@H]1OCCC[C@H]1[C@@H](C1CCCCC1)N2 (racemic),1000 nM,> 1000 nM,
CCCCCc1ccc2c(c1)[C@H]1OCCC[C@H]1[C@@H](C(CC)CC)N2 (racemic),1000 nM,410 nM,
CC(C)CCOc1ccc2c(c1)[C@H]1OCCC[C@H]1[C@@H](C1CCN(Cc3ccccc3)CC1)N2 (racemic),1000 nM,15 nM,solubility kinetic [3]: < 1 µM
CC(C)CCOc1ccc2c(c1)[C@H]1OCCC[C@H]1[C@@H](C1CCCCC1)N2 (racemic),,52 nM,
O=C(Nc1ccc2c(c1)[C@H]1OCCC[C@H]1[C@@H](C1CCCCC1)N2)c1ccccc1 (racemic),1000 nM,> 1000 nM,
c1cc2c(cc1C1CCCCC1)[C@H]1OCCC[C@H]1[C@@H](C1CCCCC1)N2 (racemic),1000 nM,> 1000 nM,
CCCCCc1ccc2c(c1)[C@H]1OCC[C@H]1[C@@H](C1CCCCC1)N2 (racemic),1000 nM,245 nM,
